From ChEMBL document CHEMBL4145462, “Nitrogen-containing ecdysteroid derivatives vs. multi-drug resistance in cancer: Preparation and antitumor activity of oximes, oxime ethers and a lactam” (Eur J Med Chem, 2018)

How the values were obtained:
[1] = Synergistic cytotoxicity against mouse L5178 cells assessed as combination index at ED90 using 150:1 test compound to doxorubicin ratio after 48 hrs by MTT-based checkerboard microplate method; type: functional
In short: (§1)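 Checkerboard microplate combinations of compound with doxorubicin at constant molar ratios. 5 × 10^4 cells/well in McCoy's 5A, 48 h at 37°C, 5% CO2. MTT added to 0.5 mg/mL final for 4 h, SDS/HCl overnight, OD read at 540 and 630 nm. Combination indices derived per ratio for 50%, 75% and 90% growth inhibition by median-effect analysis.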

[2] = Synergistic cytotoxicity against mouse L5178 cells expressing human ABCB1 assessed as combination index at ED75 using 30:1 test compound to doxorubicin ratio after 48 hrs by MTT-based checkerboard microplate method; type: functional; in short: as §1
[3] = Synergistic cytotoxicity against mouse L5178 cells assessed as combination index at ED90 using 600:1 test compound to doxorubicin ratio after 48 hrs by MTT-based checkerboard microplate method; type: functional; in short: as §1
[4] = Synergistic cytotoxicity against mouse L5178 cells assessed as combination index at ED75 using 600:1 test compound to doxorubicin ratio after 48 hrs by MTT-based checkerboard microplate method; type: functional; in short: as §1
[5] = Synergistic cytotoxicity against mouse L5178 cells expressing human ABCB1 assessed as combination index at ED50 using 15:1 test compound to doxorubicin ratio after 48 hrs by MTT-based checkerboard microplate method; type: functional; in short: as §1
[6] = Cytotoxicity against mouse L5178 cells expressing human ABCB1 after 48 hrs by MTT assay; type: functional, cell-based; details: L5178, 48 h
In short: (§2)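 Parental mouse lymphoma L5178 and the MDR line made by pHa MDR1/A retrovirus transfection, selected with 60 µg/L colchicine. Grown in McCoy's 5A with horse serum at 37°C, 5% CO2. 5 x 10^4 cells/well, serial compound dilutions, 48 h. MTT added to 0.5 mg/mL final for 4 h, then 10% SDS in 0.01 M HCl overnight, OD read at 540 and 630 nm. IC50 taken as median cytotoxic activity (Dm) from control lanes of checkerboard plates, n=2.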

MDA-MB-231 = assay: Antiproliferative activity against human MDA-MB-231 cells after 72 hrs by MTT assay; type: functional, cell-based; details: MDA-MB-231, 72 h
In short: (§3)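 Cells grown in MEM with 10% FCS, 1% non-essential amino acids and 1% penicillin-streptomycin. Seeded at 5000 cells/well, exposed to 0.1–30.0 µM compound for 72 h. MTT (5 mg/ml solution) was then added for 4 h, formazan dissolved in DMSO, and absorbance read at 545 nm. Cisplatin served as positive control. IC50 came from sigmoidal dose–response fits (log inhibitor vs normalized response, variable slope).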

HeLa = assay: Antiproliferative activity against human HeLa cells after 72 hrs by MTT assay; type: functional, cell-based; in short: as §3
[7] = Synergistic cytotoxicity against mouse L5178 cells expressing human ABCB1 assessed as combination index at ED75 using 15:1 test compound to doxorubicin ratio after 48 hrs by MTT-based checkerboard microplate method; type: functional; in short: as §1
[8] = Synergistic cytotoxicity against mouse L5178 cells assessed as combination index at ED75 using 37.5:1 test compound to doxorubicin ratio after 48 hrs by MTT-based checkerboard microplate method; type: functional; in short: as §1
[9] = Synergistic cytotoxicity against mouse L5178 cells expressing human ABCB1 assessed as combination index at ED50 using 7.5:1 test compound to doxorubicin ratio after 48 hrs by MTT-based checkerboard microplate method; type: functional; in short: as §1
[10] = Synergistic cytotoxicity against mouse L5178 cells expressing human ABCB1 assessed as combination index at ED90 using 7.5:1 test compound to doxorubicin ratio after 48 hrs by MTT-based checkerboard microplate method; type: functional; in short: as §1
[11] = Synergistic cytotoxicity against mouse L5178 cells expressing human ABCB1 assessed as combination index at ED90 using 15:1 test compound to doxorubicin ratio after 48 hrs by MTT-based checkerboard microplate method; type: functional; in short: as §1
[12] = Synergistic cytotoxicity against mouse L5178 cells expressing human ABCB1 assessed as combination index at ED50 using 3.75:1 test compound to doxorubicin ratio after 48 hrs by MTT-based checkerboard microplate method; type: functional; in short: as §1
[13] = Synergistic cytotoxicity against mouse L5178 cells expressing human ABCB1 assessed as combination index at ED75 using 3.75:1 test compound to doxorubicin ratio after 48 hrs by MTT-based checkerboard microplate method; type: functional; in short: as §1
MCF7 = assay: Antiproliferative activity against human MCF7 cells after 72 hrs by MTT assay; type: functional, cell-based; details: MCF7, 72 h; in short: as §3
[14] = Synergistic cytotoxicity against mouse L5178 cells expressing human ABCB1 assessed as combination index at ED90 using 30:1 test compound to doxorubicin ratio after 48 hrs by MTT-based checkerboard microplate method; type: functional; in short: as §1
ABCB1 (P-glycoprotein) = ABCB1 (P-glycoprotein) (Homo sapiens, UniProt P08183); assay: Inhibition of human ABCB1 expressed in mouse L5178 cells assessed as increase in rhodamine-123 accumulation at 20 uM after 10 mins by flow cytometric analysis relative to control; type: cell-based; details: mouse L5178 cells expressing human ABCB1, probe rhodamine-123
In short: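 Cells at 2 × 10^6/mL were preincubated 10 min with compound. Rhodamine 123 then added to 5.2 µM final, 20 min at 37 °C. Cells washed twice in PBS, resuspended and read by flow cytometry. Percent inhibition was scaled between MDR-cell accumulation (0%) and parental L5178 accumulation (100%). Controls: 100 nM tariquidar (positive) and 2% DMSO (negative).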

[15] = Synergistic cytotoxicity against mouse L5178 cells assessed as combination index at ED75 using 75:1 test compound to doxorubicin ratio after 48 hrs by MTT-based checkerboard microplate method; type: functional; in short: as §1
[16] = Synergistic cytotoxicity against mouse L5178 cells assessed as combination index at ED50 using 75:1 test compound to doxorubicin ratio after 48 hrs by MTT-based checkerboard microplate method; type: functional; in short: as §1
[17] = Synergistic cytotoxicity against mouse L5178 cells assessed as combination index at ED50 using 37.5:1 test compound to doxorubicin ratio after 48 hrs by MTT-based checkerboard microplate method; type: functional; in short: as §1
[18] = Cytotoxicity against mouse L5178 cells after 48 hrs by MTT assay; type: functional, cell-based; details: L5178, 48 h; in short: as §2
[19] = Synergistic cytotoxicity against mouse L5178 cells assessed as combination index at ED90 using 75:1 test compound to doxorubicin ratio after 48 hrs by MTT-based checkerboard microplate method; type: functional; in short: as §1
[20] = Synergistic cytotoxicity against mouse L5178 cells assessed as combination index at ED50 using 600:1 test compound to doxorubicin ratio after 48 hrs by MTT-based checkerboard microplate method; type: functional; in short: as §1
[21] = Synergistic cytotoxicity against mouse L5178 cells expressing human ABCB1 assessed as combination index at ED50 using 30:1 test compound to doxorubicin ratio after 48 hrs by MTT-based checkerboard microplate method; type: functional; in short: as §1
[22] = Synergistic cytotoxicity against mouse L5178 cells expressing human ABCB1 assessed as combination index at ED90 using 3.75:1 test compound to doxorubicin ratio after 48 hrs by MTT-based checkerboard microplate method; type: functional; in short: as §1
[23] = Synergistic cytotoxicity against mouse L5178 cells expressing human ABCB1 assessed as combination index at ED50 using 60:1 test compound to doxorubicin ratio after 48 hrs by MTT-based checkerboard microplate method; type: functional; in short: as §1
[24] = Synergistic cytotoxicity against mouse L5178 cells expressing human ABCB1 assessed as combination index at ED90 using 60:1 test compound to doxorubicin ratio after 48 hrs by MTT-based checkerboard microplate method; type: functional; in short: as §1

Chain of ABCB1 (P-glycoprotein) (P08183 whole entry): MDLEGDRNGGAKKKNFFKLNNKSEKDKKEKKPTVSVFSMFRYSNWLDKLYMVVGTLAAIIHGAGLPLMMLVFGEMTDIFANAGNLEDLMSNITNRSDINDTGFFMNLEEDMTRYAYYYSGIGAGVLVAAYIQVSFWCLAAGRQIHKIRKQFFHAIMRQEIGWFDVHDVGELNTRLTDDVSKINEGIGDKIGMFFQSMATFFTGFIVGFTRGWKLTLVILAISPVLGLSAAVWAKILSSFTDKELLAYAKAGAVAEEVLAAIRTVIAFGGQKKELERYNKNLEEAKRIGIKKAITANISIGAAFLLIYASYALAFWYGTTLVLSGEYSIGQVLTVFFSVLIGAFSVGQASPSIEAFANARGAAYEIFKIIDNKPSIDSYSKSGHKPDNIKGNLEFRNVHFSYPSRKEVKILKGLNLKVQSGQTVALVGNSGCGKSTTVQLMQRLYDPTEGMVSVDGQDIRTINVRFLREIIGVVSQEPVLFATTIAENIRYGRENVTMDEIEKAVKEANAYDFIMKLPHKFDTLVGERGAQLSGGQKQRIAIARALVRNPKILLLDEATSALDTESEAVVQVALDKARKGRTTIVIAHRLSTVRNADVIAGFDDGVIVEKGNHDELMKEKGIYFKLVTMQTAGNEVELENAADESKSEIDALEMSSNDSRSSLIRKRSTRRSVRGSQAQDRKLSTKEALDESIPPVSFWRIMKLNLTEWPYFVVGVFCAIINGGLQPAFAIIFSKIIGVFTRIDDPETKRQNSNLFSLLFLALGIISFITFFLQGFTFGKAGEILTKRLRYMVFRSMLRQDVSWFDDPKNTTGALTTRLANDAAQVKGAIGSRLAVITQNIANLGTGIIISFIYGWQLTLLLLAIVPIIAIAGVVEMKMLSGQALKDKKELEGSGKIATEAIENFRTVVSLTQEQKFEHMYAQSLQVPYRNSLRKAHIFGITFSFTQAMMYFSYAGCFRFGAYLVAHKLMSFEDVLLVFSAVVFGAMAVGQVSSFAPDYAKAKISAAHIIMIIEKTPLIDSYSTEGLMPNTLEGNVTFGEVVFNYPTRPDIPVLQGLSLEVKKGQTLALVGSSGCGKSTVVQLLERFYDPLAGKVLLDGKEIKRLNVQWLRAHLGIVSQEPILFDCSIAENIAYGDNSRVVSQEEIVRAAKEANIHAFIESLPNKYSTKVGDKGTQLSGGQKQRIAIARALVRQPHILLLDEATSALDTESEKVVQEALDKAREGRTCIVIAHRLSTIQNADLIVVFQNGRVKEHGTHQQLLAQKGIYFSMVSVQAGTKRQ

| IC50 (MDA-MB-231) | IC50 (HeLa) | IC50 (MCF7) | inhibition at 10 min, 20 µM (ABCB1 (P-glycoprotein)) | SMILES | CI [1] | CI [2] | CI [5] | IC50 [6] | CI [7] | CI [8] | CI [9] | CI [10] | CI [11] | CI [12] | CI [13] | CI [14] | CI [15] | CI [16] | CI [17] | IC50 [18] | other results |
| --- | --- | --- | --- | --- | --- | --- | --- | --- | --- | --- | --- | --- | --- | --- | --- | --- | --- | --- | --- | --- | --- |
| 25.1 µM | 29.1 µM | 13.1 µM | 75% | CCO/N=C1/C=C2[C@H](CC[C@]3(C)[C@@H]([C@@]4(C)OC(C)(C)O[C@@H]4CCC(C)(C)O)CC[C@@]23O)[C@@]2(C)C[C@@H]3OC(C)(C)O[C@@H]3C[C@@H]12 | 0.73 | 0.23 | 0.62 | 42.2 µM | 0.17 | 0.52 | 0.19 | 0.17 | 0.19 | 0.27 | 0.16 | 0.26 | 0.58 | 0.58 | 0.63 | 37.3 µM | CI [3]: 0.94; CI [4]: 0.83; CI [19]: 0.58; CI [20]: 0.75; CI [21]: 0.23; CI [22]: 0.13 |
| 26.9 µM | 17.6 µM | 17.2 µM | 81.8% | C=CCO/N=C1/C=C2[C@H](CC[C@]3(C)[C@@H]([C@@]4(C)OC(C)(C)O[C@@H]4CCC(C)(C)O)CC[C@@]23O)[C@@]2(C)C[C@@H]3OC(C)(C)O[C@@H]3C[C@@H]12 | 1.31 | 0.22 | 0.17 | 49.3 µM | 0.16 | 1.11 | 0.2 | 0.19 | 0.17 | 0.23 | 0.19 | 0.25 | 0.83 | 0.7 | 1.08 | 36.7 µM | CI [23]: 0.31; CI [24]: 0.35; CI [19]: 1.03; CI [21]: 0.21; CI [22]: 0.16 |
| 26 µM | 30 µM | 19.6 µM | 108% | CCO/N=C1/C=C2C3=CC[C@H]([C@@]4(C)OC(C)(C)O[C@@H]4CCC(C)(C)O)[C@@]3(C)CC[C@@H]2[C@@]2(C)C[C@@H]3OC(C)(C)O[C@@H]3C[C@@H]12 | 0.56 | 0.2 | 0.42 | 58.9 µM | 0.18 | 0.66 | 0.21 | 0.11 | 0.18 | 0.25 | 0.14 | 0.2 | 0.5 | 0.49 | 0.72 | 53.2 µM | CI [3]: 1; CI [23]: 0.36; CI [24]: 0.37; CI [4]: 1.1; CI [19]: 0.52; CI [20]: 1.21; CI [21]: 0.22; CI [22]: 0.1 |
